Measurements as given in ChEMBL document CHEMBL1157434, “2-Aminopropane-1,2,3-tricarboxylic acid: Synthesis and co-crystallization with the class A beta-lactamase BS3 of Bacillus licheniformis” (Bioorg Med Chem Lett, 2008).

Assays:
[1] = biological target: Beta-lactamase OXA-10 (Pseudomonas aeruginosa) (UniProt P14489); assay: Inhibition of Pseudomonas aeruginosa beta-lactamase Oxa-10 in 50 mM phosphate buffer at pH 7.2 at 100 uM; values are per cent of control
Enterobacter cloacae = assay: Inhibition of Enterobacter cloacae beta-lactamase P99 in 50 mM phosphate buffer at pH 7.2 at 100 uM; values are per cent of control
Bacillus licheniformis = assay: Inhibition of Bacillus licheniformis beta-lactamase BS3 in 50 mM phosphate buffer at pH 7.2 at 100 uM; values are per cent of control
[2] = biological target: T1, Imipenem-hydrolyzing beta-lactamase (Enterobacter cloacae) (UniProt P52663); assay: Inhibition of Enterobacter cloacae beta-lactamase NMCA in 50 mM phosphate buffer at pH 7.2 at 100 uM; values are per cent of control
T1 sequence (whole entry): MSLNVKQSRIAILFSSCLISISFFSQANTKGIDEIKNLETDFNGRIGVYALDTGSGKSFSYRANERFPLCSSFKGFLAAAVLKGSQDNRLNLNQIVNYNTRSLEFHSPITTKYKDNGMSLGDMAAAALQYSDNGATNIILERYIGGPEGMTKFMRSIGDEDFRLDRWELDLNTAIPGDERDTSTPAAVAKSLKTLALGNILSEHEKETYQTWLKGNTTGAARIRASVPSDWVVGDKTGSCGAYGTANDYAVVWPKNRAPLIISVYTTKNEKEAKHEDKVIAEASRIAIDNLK

[3] = Inhibition of beta-lactamase TEM1 in 50 mM phosphate buffer at pH 7.2 at 2 mM
[4] = Inhibition of beta-lactamase TEM1 in 25 mM acetate buffer at pH 5
Outline: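 Hydrolysis rates were measured without and with inhibitor at varying concentrations. Ki was derived from a plot of V0/Vi against inhibitor concentration. Performed three times.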

[5] = Inhibition of Bacillus licheniformis beta-lactamase BS3 in 25 mM acetate buffer at pH 5
Outline: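 Purified BS3 (1–100 nM) mixed with inhibitor and the chromogenic substrate nitrocefin. Ki obtained from a plot of V0/Vi (uninhibited over inhibited hydrolysis rate) against inhibitor concentration. Three independent runs.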

[6] = system: beta-lactamase BcII (Bacillus cereus); assay: Inhibition of Bacillus cereus beta-lactamase Bc2 in 50 mM phosphate buffer at pH 7.2 at 100 uM; values are per cent of control
[7] = Inhibition of beta-lactamase TEM1 in 50 mM phosphate buffer at pH 7.2 at 0.2 mM

Beta-lactamase OXA-10 (Pseudomonas aeruginosa), sequence (P14489 whole entry): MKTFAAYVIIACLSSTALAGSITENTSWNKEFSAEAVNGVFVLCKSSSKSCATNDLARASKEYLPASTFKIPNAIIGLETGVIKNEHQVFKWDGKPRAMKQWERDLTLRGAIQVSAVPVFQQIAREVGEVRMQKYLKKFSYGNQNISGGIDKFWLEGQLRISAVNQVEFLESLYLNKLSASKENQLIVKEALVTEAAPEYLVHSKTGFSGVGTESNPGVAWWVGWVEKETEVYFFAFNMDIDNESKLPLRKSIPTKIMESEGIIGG

NC(CC(=O)O)(CC(=O)O)C(=O)O
residual activity [1]: 100%
residual activity (Enterobacter cloacae): 81%
residual activity (Bacillus licheniformis): 88%
residual activity [2]: 94%
residual activity [3]: 95%
Ki [4]: 150 µM

O=C(O)CC(C(=O)O)C(O)C(=O)O (stereo unspecified) [ISOCITRATE]
Ki [5]: 2200 µM
Ki [4]: 1500 µM

O=C(O)CC(O)(CC(=O)O)C(=O)O [CITRIC ACID]
Ki [5]: 490 µM
Ki [4]: 730 µM

CCOC(=O)CC(N)(CC(=O)OCC)C(=O)OCC
residual activity [1]: 98%
residual activity (Enterobacter cloacae): 87%
residual activity (Bacillus licheniformis): 82%
residual activity [2]: 60%
residual activity [6]: 92%
residual activity [7]: 71%
